The test has as its target Insulin receptor (Homo sapiens, UniProt P06213). Description: Activation of human insulin receptor tyrosine kinase (IRTK). In outline: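 CHO cells stably transfected with human insulin receptor, plated 150 000 cells/well for 24 h, serum-starved 2 h, then exposed to compound 20 min at 37 °C. Lysate IR captured on anti-IR antibody wells (16 h, 4 °C), kinase reaction 40 min at 25 °C, radioactivity on phosphocellulose filters. Activity as % of maximal response to 100 nM insulin.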

SMILES strings stand for the structures.

The text below walks through data of BindingDB's records for doi:10.1021/jm000285q (Merck Research Laboratories, 2000).

Insulin receptor, sequence (P06213 28-758 limits assumed): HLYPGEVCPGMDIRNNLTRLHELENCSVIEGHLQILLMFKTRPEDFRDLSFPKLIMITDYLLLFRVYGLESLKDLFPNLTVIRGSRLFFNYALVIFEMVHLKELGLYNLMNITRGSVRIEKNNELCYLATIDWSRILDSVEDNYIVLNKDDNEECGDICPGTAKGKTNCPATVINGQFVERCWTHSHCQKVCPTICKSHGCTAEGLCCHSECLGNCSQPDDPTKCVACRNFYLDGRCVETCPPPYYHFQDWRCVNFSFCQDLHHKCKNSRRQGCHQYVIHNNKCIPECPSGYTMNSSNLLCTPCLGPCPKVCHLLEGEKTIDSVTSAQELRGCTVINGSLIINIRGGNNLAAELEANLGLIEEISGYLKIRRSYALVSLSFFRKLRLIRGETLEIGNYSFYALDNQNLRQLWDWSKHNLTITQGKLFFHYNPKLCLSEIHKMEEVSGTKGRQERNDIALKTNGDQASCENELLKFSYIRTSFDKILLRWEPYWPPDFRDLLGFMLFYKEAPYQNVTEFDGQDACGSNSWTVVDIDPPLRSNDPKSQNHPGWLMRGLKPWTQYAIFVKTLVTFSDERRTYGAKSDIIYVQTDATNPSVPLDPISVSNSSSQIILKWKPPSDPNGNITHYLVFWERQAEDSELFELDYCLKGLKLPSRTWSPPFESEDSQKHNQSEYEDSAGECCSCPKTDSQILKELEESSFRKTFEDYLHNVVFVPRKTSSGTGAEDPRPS
Insulin receptor, sequence (P06213 763-1382 limits assumed): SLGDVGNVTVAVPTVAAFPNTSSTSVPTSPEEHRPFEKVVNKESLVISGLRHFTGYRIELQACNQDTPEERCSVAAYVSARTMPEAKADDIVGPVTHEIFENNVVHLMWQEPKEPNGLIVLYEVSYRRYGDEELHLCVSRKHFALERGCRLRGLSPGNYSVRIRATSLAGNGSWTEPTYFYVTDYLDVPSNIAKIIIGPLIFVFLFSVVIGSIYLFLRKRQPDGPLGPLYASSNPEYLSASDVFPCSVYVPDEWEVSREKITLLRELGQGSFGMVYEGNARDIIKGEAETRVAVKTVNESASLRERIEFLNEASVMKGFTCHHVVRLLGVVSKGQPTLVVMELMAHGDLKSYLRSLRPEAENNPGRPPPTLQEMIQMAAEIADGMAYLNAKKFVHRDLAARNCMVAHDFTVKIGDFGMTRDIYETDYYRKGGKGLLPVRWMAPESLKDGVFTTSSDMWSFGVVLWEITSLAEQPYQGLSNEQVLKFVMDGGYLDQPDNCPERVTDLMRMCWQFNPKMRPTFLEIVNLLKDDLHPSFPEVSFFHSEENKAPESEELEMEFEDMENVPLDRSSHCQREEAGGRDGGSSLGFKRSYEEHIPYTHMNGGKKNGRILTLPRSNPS

Take `O=C1C(=O)C(c2c[nH]c3ccccc23)C(=O)C(=O)C1c1ccccc1` (configuration not stated) [2,5-Dihydroxy-3-(1H-indol-3-yl)-6-phenyl-[1,4]benzoquinone]: the midpoint of the response, the EC50, lay at 0.3 µM.

Turning to `Cn1cc(C2C(=O)C(=O)C(c3ccccc3)C(=O)C2=O)c2ccccc21` (configuration not stated) [2,5-Dihydroxy-3-(1-methyl-1H-indol-3-yl)-6-phenyl-[1,4]benzoquinone], it took 0.3 µM to reach a half-maximal effect (EC50).
